The text below walks through data of paper PMC2164977 (The Journal of Cell Biology, 1999).

Non-standard residues stand in square brackets, D forms with d. Residues, ends and D or L forms follow the SMILES beside them. *: point of attachment. Sta = CC(C)C[C@H](N)[C@@H](O)CC(=O)O; Isovaleryl = CC(C)CC(=O)*

In assay [1] the test system is degradation activity of chloroplast extract (ATP-dependent, soluble metallopeptidase activity). The experiment in a line: Degradation assay with chloroplast extract. In kind it is biochemical. The settings on record: for effect on subfragment degradation in chloroplast extract: 30 min incubation, not shown.
The target of assay [2] is SPP in chloroplast extract (Pisum sativum, UniProt Q40983). Put plainly: Conversion of transit peptide to subfragment in chloroplast extract. It counts as biochemical. The gist of the method:
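[35S]methionine-labeled FD transit peptide is made by 3 min cleavage of preFD on immobilized SPP, then frozen, cleared and dialyzed. It is incubated with chloroplast extract (1:1) in 25 mM Hepes-KOH pH 7.5 at 24°C for 30 min with 1,10-phenanthroline at 0.1–10 mM. Percent substrate remaining is quantified by tricine SDS-PAGE.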

The target of assay [3] is T1, stromal processing peptidase (SPP) (Pisum sativum, UniProt Q40983). The settings on record: 10 mM NEM in binding assay; data not shown. The gist of the method:
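Recombinant biotin-tagged SPP from E. coli extract is captured on streptavidin magnetic beads. It is incubated 5 min at 24°C in 25 mM Hepes-KOH pH 7.5 with dialyzed [35S]methionine-labeled FD transit peptide or subfragment. Beads are washed twice in buffer, then eluted once with NaCl (0–1,000 mM), and the remaining material is released by boiling. Tricine SDS-PAGE, autoradiography and PhosphorImager quantification follow.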

In assay [4] the target is T1, stromal processing peptidase (SPP). The experiment in a line: Processing and transit peptide trimming by recombinant SPP. In kind it is biochemical. The settings on record: not shown. An outline of the steps:
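Time courses use reticulocyte-translated [35S]methionine precursors with biotin-tagged recombinant SPP (IPTG-induced E. coli, 30°C) bound to streptavidin magnetic beads. Reactions run in 25 mM Hepes-KOH pH 7.5, 2 mM PMSF, at 24°C, and are stopped by boiling in loading buffer. For preFD and preHSP21, 5 mM 1,10-phenanthroline is added at 2 or 5 min. Products are resolved by tricine SDS-PAGE and autoradiography.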

Assay [5] concerns nonspecific protease activity in rabbit reticulocyte lysate. The experiment in a line: Nonspecific protease activity of the reticulocyte lysate. In kind it is biochemical. The settings on record: 2 mM PMSF, supernatant of preHSP21 processing reaction, 1 h at 24°C. An outline of the steps:
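To check lysate protease, [35S]methionine-labeled preHSP21 from reticulocyte lysate is processed 30 min at 24°C by bead-immobilized SPP. The supernatant holding the transit peptide subfragment is removed and incubated 1 h at 24°C, without inhibitor or with 2 mM PMSF. Remaining subfragment is read out.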

Sequence of SPP in chloroplast extract (Q40983 143-1257): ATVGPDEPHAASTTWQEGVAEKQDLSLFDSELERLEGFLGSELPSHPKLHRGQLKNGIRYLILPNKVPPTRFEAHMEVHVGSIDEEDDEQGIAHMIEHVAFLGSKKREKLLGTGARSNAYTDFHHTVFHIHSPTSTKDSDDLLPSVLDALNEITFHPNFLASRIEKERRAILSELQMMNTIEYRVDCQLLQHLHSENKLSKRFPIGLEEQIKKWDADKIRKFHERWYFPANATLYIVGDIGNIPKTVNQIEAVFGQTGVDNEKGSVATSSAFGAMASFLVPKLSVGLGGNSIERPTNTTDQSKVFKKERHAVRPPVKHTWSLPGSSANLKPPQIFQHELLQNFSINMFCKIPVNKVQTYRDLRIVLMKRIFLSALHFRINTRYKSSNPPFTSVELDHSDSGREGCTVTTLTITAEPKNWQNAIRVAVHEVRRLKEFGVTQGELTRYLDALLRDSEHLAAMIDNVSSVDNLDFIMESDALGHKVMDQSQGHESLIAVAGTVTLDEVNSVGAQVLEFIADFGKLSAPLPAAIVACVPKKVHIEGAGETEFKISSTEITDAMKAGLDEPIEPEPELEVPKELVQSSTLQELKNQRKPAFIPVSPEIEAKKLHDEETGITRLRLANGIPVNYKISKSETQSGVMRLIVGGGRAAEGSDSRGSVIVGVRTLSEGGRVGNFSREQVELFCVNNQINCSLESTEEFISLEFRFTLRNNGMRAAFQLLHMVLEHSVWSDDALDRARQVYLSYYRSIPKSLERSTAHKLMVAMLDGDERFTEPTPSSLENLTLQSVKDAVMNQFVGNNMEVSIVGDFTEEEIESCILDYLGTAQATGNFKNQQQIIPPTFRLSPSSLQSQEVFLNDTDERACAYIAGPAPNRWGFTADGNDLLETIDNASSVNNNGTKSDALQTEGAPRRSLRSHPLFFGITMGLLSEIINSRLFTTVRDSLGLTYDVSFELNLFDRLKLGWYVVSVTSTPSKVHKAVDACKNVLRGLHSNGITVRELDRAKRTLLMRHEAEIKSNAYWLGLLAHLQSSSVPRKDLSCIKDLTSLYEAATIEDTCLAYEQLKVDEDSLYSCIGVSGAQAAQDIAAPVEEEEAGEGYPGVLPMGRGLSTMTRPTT
T1 sequence (Q40983 143-1257): as above

For the molecule `c1cnc2c(c1)ccc1cccnc12` [1,10-phenanthroline], the “FD transit peptide subfragment remaining after 30 min in chloroplast extract” value in assay [1] (1 mM 1,10-phenanthroline, 24°C) amounted to 86%. Moreover, the “effect on degradation of the subfragment in chloroplast extract” value in assay [1] (5 mM 1,10-phenanthroline, 30 min) was “inhibited”. Further, in assay [1] (10 mM 1,10-phenanthroline, 30 min, 24°C), the “degradation of FD transit peptide subfragment in chloroplast extract” value is reported as “no degradation”. Moreover, the “FD transit peptide left after 30 min in chloroplast extract” value in assay [2] (1 mM 1,10-phenanthroline, 24°C) is listed as 16%. The “FD transit peptide remaining after 30 min in chloroplast extract” value in assay [2] (10 mM 1,10-phenanthroline, 24°C) is recorded as 80%. For the same molecule, the “sensitivity of SPP relative to the degradation activity” value in assay [2] (SPP less sensitive than degradation activity) was “about tenfold”.
For `CC(C)CC(=O)N[C@H](C(=O)N[C@H](C(=O)N[C@@H](CC(C)C)[C@@H](O)CC(=O)N[C@@H](C)C(=O)N[C@@H](CC(C)C)[C@@H](O)CC(=O)O)C(C)C)C(C)C` [pepstatin] (Isovaleryl-VV[Sta]A[Sta]-OH), the “effect on subfragment degradation in chloroplast extract” value (shortened to “effect on subfragment degradation”) in assay [1] (100 μM inhibitor) is on record as “None of these inhibitors significantly decreased”.
In the case of `CCN1C(=O)C=CC1=O` [NEM, N-ethylmaleimide], the “effect on subfragment degradation” value in assay [1] (10 mM inhibitor) is recorded as “None of these inhibitors significantly decreased”. The “effect on interaction between SPP and FD transit peptide” value in assay [3] is given as “disrupted the interaction”. Also, the “effect on SPP cleavage of precursors” value in assay [4] is on record as “inhibited”.
For the molecule `CC(C)C[C@H](NC(=O)[C@H]1O[C@@H]1C(=O)O)C(=O)NCCCCN=C(N)N` [E64], in assay [1] (100 μM inhibitor), the “effect on subfragment degradation” value is “None of these inhibitors significantly decreased”.
As to `O=S(=O)(F)Cc1ccccc1` [PMSF], the “effect on subfragment degradation” value in assay [1] (10 mM inhibitor) is on record as “None of these inhibitors significantly decreased”. Also, in assay [5], the “HSP21 transit peptide subfragment remaining” value is given as approximately 90%.
